ChEMBL document CHEMBL1152827, “Bis-pyrazolines: synthesis, characterization and antiamoebic activity as inhibitors of growth of Entamoeba histolytica” (Eur J Med Chem, 2009)

Assays:
[1] = system: Entamoeba histolytica; experiment: Antiamoebic activity against Entamoeba histolytica HM-1:IMSS trophozoites after 72 hrs by microdilution method; format: functional, organism-based
Summary of the method: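 E. histolytica HM1:IMSS trophozoites grown in TYIS-33 medium. Compounds dissolved in DMSO, diluted in medium to 1 mg/ml, then two-fold serial dilutions. Inoculum 1.7 × 10⁴ organisms/well. Plates gassed with N₂ and held at 37 °C for 72 h. Amoebae fixed in cold MeOH and stained with eosin, dye released with 0.1 N NaOH, OD read at 490 nm. Percent inhibition plotted against log dose; IC50 from linear regression.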

[2] = Cytotoxicity against human kidney epithelial cells after 44 hrs by MTT assay; format: cell-based; details: Epithelial cell
[3] = Selectivity index, ratio of IC50 for human kidney epithelial cells to IC50 for Entamoeba histolytica HM-1:IMSS trophozoites; parameters: species or system Epithelial cell
Summary of the method: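 Safety index calculated as IC50 in human kidney epithelial cells (MTT, 44 h plus 4 h) divided by IC50 against E. histolytica HM1:IMSS (72 h eosin-stained microdilution assay).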

SMILES	IC50 [1] [µM]	IC50 [2] [µM]	Ratio IC50 [3]
S=C(NC1CCCCC1)N1N=C(c2ccccc2)CC1c1ccc(C2CC(c3ccccc3)=NN2C(=S)NC2CCCCC2)cc1 (configuration not stated)	1.16	> 90	>77.6
S=C(NC1CCCCCCC1)N1N=C(c2ccccc2)CC1c1ccc(C2CC(c3ccccc3)=NN2C(=S)NC2CCCCCCC2)cc1 (configuration not stated)	0.92	> 90	>97.8
Cc1ncc([N+](=O)[O-])n1CCO [METRONIDAZOLE]		> 100	>55.55
S=C(NC1CCCC1)N1N=C(c2ccccc2)CC1c1ccc(C2CC(c3ccccc3)=NN2C(=S)NC2CCCC2)cc1 (configuration not stated)	> 1.8	> 90	>50
NC(=S)N1N=C(c2ccccc2)CC1c1ccc(C2CC(c3ccccc3)=NN2C(N)=S)cc1 (configuration not stated)	1.57	> 90	>57.3
S=C(N1CCCC1)N1N=C(c2ccccc2)CC1c1ccc(C2CC(c3ccccc3)=NN2C(=S)N2CCCC2)cc1 (configuration not stated)	> 1.8	> 90	>50
CN(Cc1ccccc1)C(=S)N1N=C(c2ccccc2)CC1c1ccc(C2CC(c3ccccc3)=NN2C(=S)N(C)Cc2ccccc2)cc1 (configuration not stated)	> 1.8	> 90	>50

Further lines, with some results ahead:

IC50 [1] [µM]	SMILES	IC50 [2] [µM]	Ratio IC50 [3]
> 1.8	Cc1cccc(NC(=S)N2N=C(c3ccccc3)CC2c2ccc(C3CC(c4ccccc4)=NN3C(=S)Nc3cccc(C)c3)cc2)c1 (configuration not stated)	> 90	>50
0.42	O=[N+]([O-])c1ccc(NC(=S)N2N=C(c3ccccc3)CC2c2ccc(C3CC(c4ccccc4)=NN3C(=S)Nc3ccc([N+](=O)[O-])cc3)cc2)cc1 (configuration not stated)	> 90	>214
0.62	Fc1ccc(NC(=S)N2N=C(c3ccccc3)CC2c2ccc(C3CC(c4ccccc4)=NN3C(=S)Nc3ccc(F)cc3F)cc2)c(F)c1 (configuration not stated)	> 90	>145
> 1.8	Cc1ccc(NC(=S)N2N=C(c3ccccc3)CC2c2ccc(C3CC(c4ccccc4)=NN3C(=S)Nc3ccc(C)cc3)cc2)cc1 (configuration not stated)	> 90	>50
